Measurements taken from ChEMBL document CHEMBL4732262, “Identification of two novel thiophene analogues as inducers of autophagy mediated cell death in breast cancer cells” (Bioorg Med Chem, 2021).
pIC50: −log10 of the molar value. Activity calls are given as the source filed them. The calls are words filed in the database; no cut-off is given here.

What was measured:
MCF7 [1] = test: Cytotoxicity against human MCF7 cells assessed as reduction in cell viability after 24 hrs by MTT assay; assay type: functional, cell-based; conditions: MCF7, 24 h
Procedure, shortened: (§1)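 Cells seeded ~5 × 10^3 per well in 96-well plates, exposed to 0–40 µM for 24 h. MTT added at 0.5 mg/ml for 3 h, formazan dissolved in DMSO, absorbance read at 540 nm. IC50 taken from plotted curves. Duplicate wells, two independent repeats. MCF7 grown in DMEM, MDA-MB-231 in RPMI, both with 10% FBS at 37 °C and 5% CO2.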

MDA-MB-231 [2] = test: Cytotoxicity against human MDA-MB-231 cells assessed as reduction in cell viability after 24 hrs by MTT assay; assay type: functional, cell-based; conditions: MDA-MB-231, 24 h; procedure, shortened: as §1
MCF7 [3] = test: Induction of apoptosis in human MCF7 cells assessed as early apoptotic cells at 2.5 uM after 24 hrs by annexin V-FITC/Propidium iodide staining based flow cytometric analysis (reference value: 3.94%); assay type: functional
MCF7 [4] = test: Induction of apoptosis in human MCF7 cells assessed as late apoptotic cells at 2.5 uM after 24 hrs by annexin V-FITC/Propidium iodide staining based flow cytometric analysis (reference value: 0.2%); assay type: functional
MCF7 [5] = test: Induction of apoptosis in human MCF7 cells assessed as necrotic cells at 2.5 uM after 24 hrs by annexin V-FITC/Propidium iodide staining based flow cytometric analysis (reference value: 1.22%); assay type: functional
MDA-MB-231 [6] = test: Induction of apoptosis in human MDA-MB-231 cells assessed as early apoptotic cells at 2.5 uM after 24 hrs by annexin V-FITC/Propidium iodide staining based flow cytometric analysis (reference value: 1.54%); assay type: functional
MDA-MB-231 [7] = test: Induction of apoptosis in human MDA-MB-231 cells assessed as late apoptotic cells at 2.5 uM after 24 hrs by annexin V-FITC/Propidium iodide staining based flow cytometric analysis (reference value: 0.08%); assay type: functional
MDA-MB-231 [8] = test: Induction of apoptosis in human MDA-MB-231 cells assessed as necrotic cells at 2.5 uM after 24 hrs by annexin V-FITC/Propidium iodide staining based flow cytometric analysis (reference value: 0.65%); assay type: functional
MCF7 [9] = test: Induction of autophagy in human MCF7 cells assessed as LC3-2 to LC3-1 protein ratio at 2.5 uM after 24 hrs by Western blot analysis (reference value: 0.22 to 0.8); assay type: functional
MCF7 [10] = test: Cytotoxicity against human MCF7 cells assessed as reduction in cell viability at 100 uM after 24 hrs by MTT assay; assay type: functional, cell-based
MDA-MB-231 [11] = test: Cytotoxicity against human MDA-MB-231 cells assessed as reduction in cell viability at 100 uM after 24 hrs by MTT assay; assay type: functional, cell-based
MCF7 [12] = test: Induction of apoptosis in human MCF7 cells assessed as increase in cell death at 2.5 uM after 24 hrs by EtBr/AO staining based fluorescence microscopic method; assay type: functional
Procedure, shortened: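 ~5 × 10^4 MCF7 cells on coverslips given 2.5 µM for 24 h, then PBS-washed and stained with 1:1 ethidium bromide/acridine orange (0.4 mg/ml each). Viewed by fluorescence microscopy, excitation 480 nm with a 515–530 nm barrier filter. Apoptotic, necrotic and viable cells scored from 200 cells per sample.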

MCF7 (Homo sapiens) = test: Induction of apoptosis in human MCF7 cells assessed as increase in cell death at 2.5 uM after 24 hrs by EtBr/AO staining based fluorescence microscopic method
MCF7 [13] = test: Induction of apoptotic in human MCF7 cells assessed as increase in Bim protein expression at 2.5 uM after 24 hrs by Western blot analysis; assay type: functional, cell-based
Procedure, shortened: (§2)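 MCF7 or MDA-MB-231 cells given 2.5 µM or DMSO for 24 h, then lysed in RIPA buffer. Immunoblots probed overnight at 4 °C, followed by infrared-labelled secondary antibody for 1 h at 37 °C. Bands imaged and quantified densitometrically, with GAPDH as loading control. Representative of two independent experiments.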

MCF7 [14] = test: Induction of autophagy in human MCF7 cells assessed as increase in Beclin1 protein expression at 2.5 uM after 24 hrs by Western blot analysis; assay type: functional, cell-based; procedure, shortened: as §2
MCF7 [15] = test: Induction of autophagy in human MCF7 cells assessed as increase in LC3-2 to LC3-1 protein ratio at 2.5 uM after 24 hrs by Western blot analysis; assay type: functional, cell-based
Procedure, shortened: (§3)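 MCF7 cells (~5 × 10^6) left untreated (DMSO control) or exposed to 2.5 µM compound for 24 h. Lysed in RIPA buffer, probed overnight at 4 °C, then given infrared-tagged secondary antibodies for 1 h at 37 °C and imaged by infrared scanning. LC3-II/I ratio and p62 taken by densitometry with GAPDH as loading control. Two independent experiments.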

MCF7 [16] = test: Induction of autophagy in human MCF7 cells assessed as increase in p62 degradation at 2.5 uM after 24 hrs by Western blot analysis; assay type: functional, cell-based; procedure, shortened: as §3
MCF7 [17] = test: Induction of autophagy in human MCF7 cells expressing GFP tagged LC3-2 assessed as increase in […] puncta formation at 2.5 uM after 24 hrs by confocal microscopic analysis; assay type: functional, cell-based
Procedure, shortened: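 MCF7 cells (~1 × 10^6) at 70% confluency on glass-bottom dishes were transiently transfected with GFP-LC3 (Lipofectamine 3000). 24 h later they received 2.5 µM compound or DMSO for another 24 h. Nuclei were stained with Hoechst 33342 and lysosomes with LysoTracker Red DND-99, then imaged by live-cell confocal microscopy. LC3 puncta were counted in at least 10 cells from 3 fields. Two independent experiments.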

MCF7 [18] = test: Induction of autophagy in human MCF7 cells assessed as increase in Bcl2L11 mRNA expression at 2.5 uM after 24 hrs by RT-PCR analysis; assay type: functional, cell-based
Procedure, shortened: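 MCF7 cells given 2.5 µM or DMSO for 24 h. Total RNA extracted with TRIzol and reverse-transcribed, then SYBR Green qPCR across 34 autophagy-regulatory genes (95 °C 10 min; 40 cycles of 95 °C 15 s and 60 °C 1 min). Relative expression by 2^-ΔΔCt against housekeeping genes and DMSO control, shown as log2. Two independent experiments.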

| SMILES | pIC50 (MCF7 [1]) | pIC50 (MDA-MB-231 [2]) | Activity (MCF7 [3]) [%] | Activity (MCF7 [4]) [%] | Activity (MCF7 [5]) [%] | Activity (MDA-MB-231 [6]) [%] | Activity (MDA-MB-231 [7]) [%] | Activity (MDA-MB-231 [8]) [%] | Ratio (MCF7 [9]) | also measured |
| --- | --- | --- | --- | --- | --- | --- | --- | --- | --- | --- |
| Cc1coc2c1C(=O)C(=O)c1c-2ccc2c(C)cccc12 [TANSHINONE I] | 5.10 | 5.10 | 14.3 | 0.91 | 3.63 | 1.44 | 0.18 | 3.56 | 0.61 |  |
| CCN(CC)CCCC(C)Nc1ccnc2cc(Cl)ccc12 (centres undefined) |  |  |  |  |  |  |  |  |  | Activity (MCF7 [10]): Active; Activity (MDA-MB-231 [11]): Active |
| O=C1C(=O)c2c(ccc3ccccc23)-c2ccoc21 | 4.84 | 4.68 |  |  |  |  |  |  |  |  |
| Cc1coc2c1C(=O)C(=O)c1c-2ccc2c1CCCC2(C)C [TANSHINONE IIA] | 5.11 | 5.11 | 2.9 | 0.31 | 5.27 | 9.23 | 0.34 | 2.11 | 1.46 | Activity (MCF7 [12]): Active; Activity (MCF7 (Homo sapiens)): Active |
| Cc1cc2c3c(ccc2s1)C(=O)C(=O)c1sccc1-3 | 4.84 | 4.69 |  |  |  |  |  |  |  |  |
| COc1ccc2ccc3c(c2c1)-c1ccsc1C(=O)C3=O | 5.10 | 5.22 | 4.39 | 0.55 | 1.85 | 1.8 | 0.13 | 1.19 | 11.1 | Activity (MCF7 [12]): Active; Activity (MCF7 [13]): Active; Activity (MCF7 [14]): inactive; Activity (MCF7 [15]): Active; Activity (MCF7 [16]): Active; Activity (MCF7 [17]): Active; Activity (MCF7 [18]): Active; Activity (MCF7 (Homo sapiens)): Active |
| Cc1cc2c3c(ccc2s1)C(=O)C(=O)c1ccsc1-3 | 4.76 | 4.63 |  |  |  |  |  |  |  |  |
| O=C1C(=O)c2ccc3ccccc3c2-c2sccc21 | 4.89 | 4.81 |  |  |  |  |  |  |  |  |
| O=C1C(=O)c2occc2-c2c1ccc1ccccc21 | 4.80 | 4.76 |  |  |  |  |  |  |  |  |
